Results as given in ChEMBL document CHEMBL5113423, “Discovery and preclinical profile of sudapyridine (WX-081), a novel anti-tuberculosis agent” (Bioorg Med Chem Lett, 2022).
Converted amounts (≈) assume the structure as drawn.

Experiments:
[1] = Drug concentration in Sprague-Dawley rat plasma at 5 mg/kg,po measured after 96 hrs; type: ADME, organism-based
Procedure, shortened: (§1)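 Tissue distribution study in CD-1 mice (6.25 mg/kg oral) and SD rats (5.0 mg/kg oral). Lung concentration (ng/g) and plasma concentration (ng/mL) measured 96 h after dosing. Lung/plasma ratio is lung concentration divided by plasma concentration.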

[2] = AUC in Sprague-Dawley rat at 200 mg/kg,po measured after 12 days; type: ADME, organism-based; set-up: time 12 day, dose 200 mg/kg, route po; conditions: in vivo
Procedure, shortened: (§2)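 14-day pilot toxicology study in rats, 8 males and 8 females per dose level. Daily oral dosing, with 200 mg/kg as the high dose. Drug exposure is reported as AUC in µM·h.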

[3] = Ratio of drug concentration in CD-1 mouse lung to plasma at 6.25 mg/kg,po measured after 96 hrs; type: ADME, organism-based; procedure, shortened: as §1
[4] = system: Mycobacterium tuberculosis; test: Antimycobacterial activity against Mycobacterium tuberculosis H37Rv assessed as mycobacterial growth inhibition by low oxygen recovery assay; type: functional
Procedure, shortened: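 M. tuberculosis H37Rv under hypoxic conditions, low-oxygen recovery assay (LORA) following Cho et al. Read-out is MIC.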

[5] = Plasma protein binding in rat assessed as bound fraction; type: ADME, cell-free; conditions: read-out: PPB
[6] = Toxicity in Beagle dog assessed as effect on electrocardiogram at 200 mg/kg,po; type: organism-based, Canis lupus familiaris; conditions: in vivo
Procedure, shortened: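 14-day GLP toxicology study in Beagle dogs; oral dosing once daily at 200 mg/kg, given in parallel with the reference drug. ECG recorded daily to detect qualitative changes and QTc interval prolongation.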

[7] = Cytotoxicity against African green monkey Vero cells; type: toxicity, cell-based; conditions: chlorocebus sabaeus
Cytochrome P450 2C19 = Cytochrome P450 2C19 (Homo sapiens, UniProt P33261); test: Inhibition of CYP2C19 (unknown origin); type: ADME
Procedure, shortened: (§3)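 Each CYP isoform screened for inhibition at a single test concentration of 10 μM.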

[8] = Apparent permeability across apical side to basolateral side in dog MDCK cells; type: ADME, cell-based, Canis lupus familiaris
Cytochrome P450 2C9 = Cytochrome P450 2C9 (Homo sapiens, UniProt P11712); test: Inhibition of CYP2C9 (unknown origin); type: ADME; procedure, shortened: as §3
[9] = system: Mycobacterium tuberculosis; test: Antimycobacterial activity against Mycobacterium tuberculosis H37Rv assessed as mycobacterial growth inhibition by microplate alamar blue assay; type: functional
Procedure, shortened: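 M. tuberculosis H37Rv under normoxic conditions, microplate alamar blue assay (MABA) following Cho et al. Read-out is MIC.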

[10] = Ratio of drug concentration in Sprague-Dawley rat lung to plasma at 5 mg/kg,po measured after 96 hrs; type: ADME, organism-based; procedure, shortened: as §1
[11] = Drug concentration in CD-1 mouse plasma at 6.25 mg/kg,po measured after 96 hrs; type: ADME, organism-based; procedure, shortened: as §1
Cytochrome P450 1A2 = biological target: T1, Cytochrome P450 1A2 (Homo sapiens, UniProt P05177); test: Inhibition of CYP1A2 (unknown origin); type: ADME; procedure, shortened: as §3
T1 sequence (P05177 whole entry): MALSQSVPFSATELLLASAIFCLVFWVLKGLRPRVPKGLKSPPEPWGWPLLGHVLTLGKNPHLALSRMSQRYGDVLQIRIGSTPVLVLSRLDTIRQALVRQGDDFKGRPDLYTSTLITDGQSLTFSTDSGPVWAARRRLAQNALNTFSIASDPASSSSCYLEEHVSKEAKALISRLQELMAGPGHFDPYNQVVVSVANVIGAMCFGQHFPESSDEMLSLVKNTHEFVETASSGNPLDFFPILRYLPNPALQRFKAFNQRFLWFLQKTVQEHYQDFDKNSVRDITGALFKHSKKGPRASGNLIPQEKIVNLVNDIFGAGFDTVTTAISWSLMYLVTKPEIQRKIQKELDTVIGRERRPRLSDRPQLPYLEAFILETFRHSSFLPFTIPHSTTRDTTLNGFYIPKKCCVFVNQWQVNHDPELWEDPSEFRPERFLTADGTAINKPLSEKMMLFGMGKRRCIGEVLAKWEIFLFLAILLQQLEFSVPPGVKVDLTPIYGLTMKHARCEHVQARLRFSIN

[12] = Drug concentration in CD-1 mouse lung at 6.25 mg/kg,po measured after 96 hrs; type: ADME, organism-based; conditions: read-out: Ct; procedure, shortened: as §1
[13] = Plasma protein binding in human assessed as bound fraction; type: ADME, cell-free; conditions: read-out: PPB
[14] = Cytotoxicity against human HeLa cells; type: toxicity, cell-based
[15] = Apparent permeability across basolateral side to apical side in dog MDCK cells; type: ADME, cell-based, Canis lupus familiaris
[16] = Toxicity in Sprague-Dawley rat assessed as death at 200 mg/kg,po measured after 12 days; type: organism-based; conditions: in vivo, 288 h, time 12 day
[17] = system: Mycobacterium tuberculosis; test: Antimycobacterial activity against drug-sensitive Mycobacterium tuberculosis assessed as mycobacterial growth inhibition; type: functional
[18] = Drug concentration in Sprague-Dawley rat lung at 5 mg/kg,po measured after 96 hrs; type: ADME, organism-based; conditions: read-out: Ct; procedure, shortened: as §1
Cytochrome P450 2D6 = Cytochrome P450 2D6 (Homo sapiens, UniProt P10635); test: Inhibition of CYP2D6 (unknown origin); type: ADME; procedure, shortened: as §3
[19] = AUC (0 to last) in Sprague-Dawley rat at 5 mg/kg,po; type: ADME, organism-based; set-up: time 0 - last, dose 5 mg/kg, route po; conditions: in vivo
[20] = Half life in Sprague-Dawley rat at 1 mg/kg,iv; type: ADME, organism-based; conditions: in vivo
Procedure, shortened: (§4)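 SD rats. Single iv dose of 1 mg/kg. Clearance and half-life are derived from plasma concentration-time data.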

[21] = Microsomal stability in human liver microsomes assessed as clearance; type: ADME, Microsome; conditions: read-out: CLH
[22] = Volume of distribution at steady state in Sprague-Dawley rat at 1 mg/kg,iv; type: ADME, organism-based; conditions: in vivo, read-out: Vdss
Procedure, shortened: (§5)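 PK in SD rats (1 mg/kg iv, 5.0 mg/kg po) and Beagle dogs (0.5 mg/kg iv, 2.0 mg/kg po). Vd taken from the iv arm, alongside CL and t1/2. Cmax and AUC0-last taken from the oral arm; F% calculated.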

[23] = Volume of distribution at steady state in Beagle dog at 0.5 mg/kg,iv; type: ADME, organism-based, Canis lupus familiaris; conditions: in vivo, read-out: Vdss; procedure, shortened: as §5
Cytochrome P450 3A4 = Cytochrome P450 3A4 (Homo sapiens, UniProt P08684); test: Inhibition of CYP3A4 (unknown origin); type: ADME; procedure, shortened: as §3
[24] = biological target: Voltage-gated inwardly rectifying potassium channel KCNH2 (Homo sapiens, UniProt Q12809); test: Inhibition of human ERG; type: toxicity
[25] = Oral bioavailability in mouse at 6.25 mg/kg; type: ADME, organism-based; conditions: in vivo
[26] = Volume of distribution at steady state in mouse at 1 mg/kg,iv; type: ADME, organism-based; conditions: in vivo, read-out: Vdss
Procedure, shortened: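 PK in CD-1 mice at 1 mg/kg iv and 6.25 mg/kg po. Vd, CL and t1/2 taken from the iv arm; Cmax, AUC0-last and F% taken from the oral arm.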

[27] = Cmax in Beagle dog at 2 mg/kg,po; type: ADME, organism-based, Canis lupus familiaris; set-up: dose 2 mg/kg, route po; conditions: in vivo
[28] = Efflux ratio of apparent permeability across basolateral to apical over apical to basolateral membrane in dog MDCK cells; type: ADME, cell-based, Canis lupus familiaris
[29] = Half life in mouse at 1 mg/kg,iv; type: ADME, organism-based; conditions: in vivo
Procedure, shortened: (§6)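 CD-1 mice. Single iv dose of 1 mg/kg. Clearance and half-life are derived from plasma concentration-time data.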

[30] = Clearance in Sprague-Dawley rat at 1 mg/kg,iv; type: ADME, organism-based; conditions: in vivo; procedure, shortened: as §4
[31] = Oral bioavailability in Sprague-Dawley rat at 5 mg/kg; type: ADME, organism-based; conditions: in vivo
[32] = Half life in Beagle dog at 0.5 mg/kg,iv; type: ADME, organism-based, Canis lupus familiaris; conditions: in vivo
Procedure, shortened: (§7)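 Beagle dogs. Single iv dose of 0.5 mg/kg. Clearance and half-life are derived from plasma concentration-time data.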

[33] = Microsomal stability in rat liver microsomes assessed as clearance; type: ADME, Microsome; conditions: read-out: CLH
[34] = Clearance in mouse at 1 mg/kg,iv; type: ADME, organism-based; conditions: in vivo; procedure, shortened: as §6
[35] = Oral bioavailability in Beagle dog at 2 mg/kg; type: ADME, organism-based, Canis lupus familiaris; conditions: in vivo
[36] = Microsomal stability in mouse liver microsomes assessed as clearance; type: ADME, Microsome; conditions: read-out: CLH
[37] = AUC (0 to last) in Beagle dog at 2 mg/kg,po; type: ADME, organism-based, Canis lupus familiaris; set-up: time 0 - last, dose 2 mg/kg, route po; conditions: in vivo
[38] = Cmax in mouse at 6.25 mg/kg,po; type: ADME, organism-based; set-up: dose 6.25 mg/kg, route po; conditions: in vivo
[39] = Cmax in Sprague-Dawley rat at 5 mg/kg,po; type: ADME, organism-based; set-up: dose 5 mg/kg, route po; conditions: in vivo
[40] = AUC in Sprague-Dawley rat at 200 mg/kg,po measured after 14 days; type: ADME, organism-based; set-up: dose 200 mg/kg, time 14 day, route po; conditions: in vivo; procedure, shortened: as §2
[41] = Clearance in Beagle dog at 0.5 mg/kg,iv; type: ADME, organism-based, Canis lupus familiaris; conditions: in vivo; procedure, shortened: as §7
[42] = Toxicity in Sprague-Dawley rat assessed as death at 200 mg/kg,po measured after 14 days; type: organism-based; conditions: in vivo, 336 h, time 14 day
Procedure, shortened: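 14-day pilot oral toxicology study in rats, 8 males and 8 females per dose level. Dosing once daily at 30, 100 and 200 mg/kg, with the reference drug at 200 mg/kg. Deaths counted over the 14 days; drug exposure (AUC) recorded in the high-dose groups.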

[43] = AUC (0 to last) in mouse at 6.25 mg/kg,po; type: ADME, organism-based; set-up: time 0 - last, dose 6.25 mg/kg, route po; conditions: in vivo

Cytochrome P450 2C9, sequence (P11712 whole entry): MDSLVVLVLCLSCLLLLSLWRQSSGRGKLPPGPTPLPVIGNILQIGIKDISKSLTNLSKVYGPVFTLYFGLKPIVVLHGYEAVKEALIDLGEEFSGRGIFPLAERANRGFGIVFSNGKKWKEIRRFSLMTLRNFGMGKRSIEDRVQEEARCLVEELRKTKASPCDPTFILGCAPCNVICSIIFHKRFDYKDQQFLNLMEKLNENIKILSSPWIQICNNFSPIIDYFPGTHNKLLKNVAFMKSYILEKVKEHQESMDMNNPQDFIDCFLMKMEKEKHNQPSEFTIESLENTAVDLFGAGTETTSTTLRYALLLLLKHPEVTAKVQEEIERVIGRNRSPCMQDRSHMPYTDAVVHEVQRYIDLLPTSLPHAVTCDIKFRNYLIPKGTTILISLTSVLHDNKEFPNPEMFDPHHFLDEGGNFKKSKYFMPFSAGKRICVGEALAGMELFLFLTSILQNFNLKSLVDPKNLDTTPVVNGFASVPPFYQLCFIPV
Cytochrome P450 2D6, sequence (P10635 whole entry): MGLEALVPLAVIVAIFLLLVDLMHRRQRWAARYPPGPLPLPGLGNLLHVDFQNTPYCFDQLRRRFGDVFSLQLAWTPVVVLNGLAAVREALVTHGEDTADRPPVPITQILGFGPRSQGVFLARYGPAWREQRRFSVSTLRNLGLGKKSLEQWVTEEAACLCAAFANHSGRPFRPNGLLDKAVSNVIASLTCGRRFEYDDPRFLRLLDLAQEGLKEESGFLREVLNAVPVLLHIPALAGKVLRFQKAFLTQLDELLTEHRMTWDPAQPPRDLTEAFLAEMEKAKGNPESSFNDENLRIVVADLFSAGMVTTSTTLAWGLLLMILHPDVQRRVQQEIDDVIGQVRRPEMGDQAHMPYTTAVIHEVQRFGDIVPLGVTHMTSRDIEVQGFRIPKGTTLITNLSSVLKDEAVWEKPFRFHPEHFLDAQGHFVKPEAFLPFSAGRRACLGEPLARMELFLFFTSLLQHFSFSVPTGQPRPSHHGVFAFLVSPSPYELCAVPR
Cytochrome P450 2C19, sequence (P33261 whole entry, canonical isoform): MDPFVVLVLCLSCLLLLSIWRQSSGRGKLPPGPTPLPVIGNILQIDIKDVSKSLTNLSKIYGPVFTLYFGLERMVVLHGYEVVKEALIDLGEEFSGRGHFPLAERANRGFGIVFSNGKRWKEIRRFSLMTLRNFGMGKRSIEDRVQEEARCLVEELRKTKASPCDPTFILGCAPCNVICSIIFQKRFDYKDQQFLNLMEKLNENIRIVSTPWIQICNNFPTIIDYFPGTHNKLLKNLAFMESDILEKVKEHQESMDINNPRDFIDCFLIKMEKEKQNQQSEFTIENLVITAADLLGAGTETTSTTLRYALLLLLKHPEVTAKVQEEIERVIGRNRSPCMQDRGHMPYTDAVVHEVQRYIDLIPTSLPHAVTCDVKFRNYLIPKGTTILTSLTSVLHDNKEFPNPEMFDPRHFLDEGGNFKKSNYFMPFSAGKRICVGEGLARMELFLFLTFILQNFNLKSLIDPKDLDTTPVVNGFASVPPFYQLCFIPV
Cytochrome P450 3A4, sequence (P08684 whole entry): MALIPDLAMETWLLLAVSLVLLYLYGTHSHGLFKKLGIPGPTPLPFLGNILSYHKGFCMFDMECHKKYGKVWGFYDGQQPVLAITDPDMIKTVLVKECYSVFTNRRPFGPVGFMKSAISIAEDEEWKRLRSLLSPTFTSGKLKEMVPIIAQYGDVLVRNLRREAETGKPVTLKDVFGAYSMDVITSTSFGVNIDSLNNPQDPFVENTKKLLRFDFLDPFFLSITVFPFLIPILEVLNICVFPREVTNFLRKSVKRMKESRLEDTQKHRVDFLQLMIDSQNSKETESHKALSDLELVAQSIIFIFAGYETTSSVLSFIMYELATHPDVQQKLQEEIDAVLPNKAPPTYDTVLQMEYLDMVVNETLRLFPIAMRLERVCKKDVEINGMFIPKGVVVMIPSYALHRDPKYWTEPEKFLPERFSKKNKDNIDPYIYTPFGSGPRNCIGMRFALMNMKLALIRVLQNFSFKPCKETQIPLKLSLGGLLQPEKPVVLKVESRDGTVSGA
Voltage-gated inwardly rectifying potassium channel KCNH2, sequence (Q12809 whole entry): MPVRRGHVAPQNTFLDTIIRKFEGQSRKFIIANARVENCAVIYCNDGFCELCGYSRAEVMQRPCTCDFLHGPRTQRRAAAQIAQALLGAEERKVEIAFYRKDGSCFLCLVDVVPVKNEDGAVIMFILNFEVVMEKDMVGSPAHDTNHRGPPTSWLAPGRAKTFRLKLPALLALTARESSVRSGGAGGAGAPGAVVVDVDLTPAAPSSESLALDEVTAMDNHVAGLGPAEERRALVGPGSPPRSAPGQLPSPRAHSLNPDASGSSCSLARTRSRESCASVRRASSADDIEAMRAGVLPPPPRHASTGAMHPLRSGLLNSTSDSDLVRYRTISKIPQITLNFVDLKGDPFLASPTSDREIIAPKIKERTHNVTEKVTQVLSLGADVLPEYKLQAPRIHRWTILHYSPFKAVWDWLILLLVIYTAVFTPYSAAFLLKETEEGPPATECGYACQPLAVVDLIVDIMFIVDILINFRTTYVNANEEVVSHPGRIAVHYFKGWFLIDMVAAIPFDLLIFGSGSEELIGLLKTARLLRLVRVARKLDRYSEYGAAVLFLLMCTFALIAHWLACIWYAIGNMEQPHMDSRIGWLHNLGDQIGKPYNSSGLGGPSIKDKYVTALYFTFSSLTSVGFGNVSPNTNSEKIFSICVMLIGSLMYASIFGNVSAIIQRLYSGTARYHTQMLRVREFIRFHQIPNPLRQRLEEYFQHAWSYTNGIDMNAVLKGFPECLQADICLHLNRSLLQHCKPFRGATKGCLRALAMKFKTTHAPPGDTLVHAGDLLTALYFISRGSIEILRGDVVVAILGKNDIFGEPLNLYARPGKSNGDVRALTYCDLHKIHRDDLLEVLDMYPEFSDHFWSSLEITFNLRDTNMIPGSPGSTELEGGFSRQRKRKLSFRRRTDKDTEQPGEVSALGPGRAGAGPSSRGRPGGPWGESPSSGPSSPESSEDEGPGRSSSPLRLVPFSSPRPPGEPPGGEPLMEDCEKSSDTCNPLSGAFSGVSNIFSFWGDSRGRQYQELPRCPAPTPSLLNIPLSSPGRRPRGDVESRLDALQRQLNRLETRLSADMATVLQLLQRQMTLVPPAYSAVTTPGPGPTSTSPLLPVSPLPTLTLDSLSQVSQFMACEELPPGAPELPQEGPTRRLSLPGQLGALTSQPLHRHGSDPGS

COc1nc2ccc(Br)cc2cc1[C@@H](c1ccccc1)[C@@](O)(CCN(C)C)c1cccc2ccccc12 [BEDAQUILINE]
concentration at 96 h [1]: 1.52 ng/mL
AUC at 288 h [2]: 109 µM·h
Kp at 96 h [3]: 29.6
MIC [4]: < 0.2 µg/mL
fraction unbound [5]: < 0.01
Activity [6]: 10%
CC50 [7]: > 50 µg/mL
IC50 (Cytochrome P450 2C19): > 10 µM
Papp A→B [8]: 0.06 ×10⁻⁶ cm/s
IC50 (Cytochrome P450 2C9): > 10 µM
MIC [9]: 0.03 µg/mL (≈ 0.054 µM)
Kp at 96 h [10]: 38.7
concentration at 96 h [11]: 4.56 ng/mL
IC50 (Cytochrome P450 1A2): > 10 µM
concentration at 96 h [12]: 135 ng/g
fraction unbound [13]: < 0.01
CC50 [14]: > 64 µg/mL
Papp B→A [15]: 0.09 ×10⁻⁶ cm/s
Activity [16]: Toxic
MIC50 [17]: 0.029 µg/mL (≈ 0.0522 µM)
MIC90 [17]: 0.043 µg/mL (≈ 0.0774 µM)
concentration at 96 h [18]: 58.8 ng/g
IC50 (Cytochrome P450 2D6): > 10 µM

COc1nc(-c2ccc(Cl)cc2)ccc1[C@@H](c1ccccc1)[C@@](O)(CCN(C)C)c1cccc2ccccc12
AUC(0-t) [19]: 4080 ng·h/mL
concentration at 96 h [1]: 4.74 ng/mL
half-life [20]: 25.6 h
Kp at 96 h [3]: 33.7
MIC [4]: 0.56 µg/mL (≈ 1.04 µM)
microsomal CLint [21]: 39.4 µL/min/mg
fraction unbound [5]: < 0.01
Vd [22]: 9.2 L/kg
Activity [6]: Non-Toxic
Vd [23]: 6.04 L/kg
CC50 [7]: > 50 µg/mL
IC50 (Cytochrome P450 3A4): > 10 µM
IC50 [24]: > 30 µM
bioavailability [25]: 40.7%
IC50 (Cytochrome P450 2C19): > 10 µM
Vd [26]: 10.4 L/kg
Papp A→B [8]: 0.04 ×10⁻⁶ cm/s
Cmax [27]: 390 ng/mL
IC50 (Cytochrome P450 2C9): > 10 µM
efflux ratio [28]: 2.54
MIC [9]: 0.08 µg/mL (≈ 0.149 µM)
half-life [29]: 46.3 h
clearance [30]: 8.25 mL/min/kg
Kp at 96 h [10]: 71.1
bioavailability [31]: 36.7%
half-life [32]: 56.2 h
concentration at 96 h [11]: 25.4 ng/mL
microsomal CLint [33]: 45.7 µL/min/mg
clearance [34]: 3.59 mL/min/kg
bioavailability [35]: 58.9%
IC50 (Cytochrome P450 1A2): > 10 µM
microsomal CLint [36]: 71.3 µL/min/mg
AUC(0-t) [37]: 8500 ng·h/mL
concentration at 96 h [12]: 857 ng/g
Cmax [38]: 503 ng/mL
fraction unbound [13]: < 0.01
CC50 [14]: > 64 µg/mL
Cmax [39]: 328 ng/mL
AUC at 336 h [40]: 248 µM·h
clearance [41]: 2.04 mL/min/kg
Papp B→A [15]: 0.11 ×10⁻⁶ cm/s
MIC50 [17]: 0.083 µg/mL (≈ 0.155 µM)
MIC90 [17]: 0.152 µg/mL (≈ 0.283 µM)
Activity [42]: Toxic
AUC(0-t) [43]: 10200 ng·h/mL
concentration at 96 h [18]: 337 ng/g
IC50 (Cytochrome P450 2D6): > 10 µM
